Test [1] is described as follows: Inhibition of beta lactamase KPC-2 in Klebsiella pneumoniae using nitrocefin as substrate preincubated for 10 mins followed by substrate addition. In short, it runs like this: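 KPC-2 was preincubated with cyclic boronate for 10 min in 10 mM HEPES pH 7.5, 150 mM NaCl at 25 °C. 50 μM nitrocefin was then added and initial hydrolysis rates were read at 486 nm. IC50 was derived from the inhibitor concentration dependence of these rates. Inhibitor stocks were 100 mM in DMSO, diluted in buffer.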

Test [2] is described as follows: Inhibition of beta lactamase KPC-2 in Klebsiella pneumoniae assessed as apparent inhibition constant using nitrocefin as substrate measured without preincubation by Dixon plot analysis. The note with it: read-out: Ki(app). The essentials: (§1)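 Direct competition assays at 25 °C in 10 mM HEPES pH 7.5, 150 mM NaCl. A range of cyclic boronate concentrations was mixed with 50 μM nitrocefin, and the reaction was started by adding 1 nM KPC-2. Nitrocefin hydrolysis was followed at 486 nm (Δε 20 500 M-1 cm-1). Kiapp and k2/K were both taken from these competition data. Inhibitor stocks were 100 mM in DMSO, diluted in buffer.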

Test [3] concerns Klebsiella pneumoniae. Nature of the test: Inhibition of beta lactamase KPC-2 in Klebsiella pneumoniae assessed as apparent second order rate constant K2/K using nitrocefin as substrate. The essentials: as §1
Test [4] deals with Klebsiella pneumoniae. The test can be described thus: Potentiation of cefepime-induced antibacterial activity against Klebsiella pneumoniae Ecl8 transfected with pUBYT vector expressing KPC-2 assessed as cefepime MIC measured after 18 to 24 hrs by CLSI protocol based broth microdilution assay (Rvb >=256 ug/ml). The note with it: time hrs 18-24. The test is classed as functional. In short, it runs like this: (§2)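 Broth microdilution in cation-adjusted Mueller–Hinton broth per CLSI, triplicate; K. pneumoniae Ecl8 carrying pUBYT with blaKPC-2 under the ISKpn7 promoter. β-Lactam serially diluted with inhibitor fixed at 4 mg per liter (diluted from 100 mM DMSO stock). Incubated at 37 °C for 18 to 24 hours; growth read as absorbance at 600 nm.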
(In broth dilution the organism is exposed to a series of concentrations in liquid medium.)

Test [5] deals with Klebsiella pneumoniae. Nature of the test: Potentiation of meropenem-induced antibacterial activity against Klebsiella pneumoniae Ecl8 transfected with pUBYT vector expressing KPC-2 assessed as meropenem MIC measured after 18 to 24 hrs by CLSI protocol based broth microdilution assay (reference value: 16 ug/ml). It is filed as functional. The note with it: time hrs 18-24. In short, it runs like this:
as §2

Test [6] deals with Klebsiella pneumoniae. The test can be described thus: Irreversible inhibition of beta lactamase KPC-2 in Klebsiella pneumoniae assessed as off-rate constant using nitrocefin as substrate preincubated for 30 mins followed by substrate addition. The essentials:
(§3)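 Jump-dilution off-rate assay. 1 μM KPC-2 was preincubated with 8 μM cyclic boronate for 30 min at room temperature, then serially diluted to a final KPC-2 concentration of 500 pM. 50 μM nitrocefin was added and recovery of hydrolysis was monitored at 486 nm in 10 mM HEPES pH 7.5, 150 mM NaCl. koff and half-life were derived from the recovery.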

In test [7] the test system is Klebsiella pneumoniae. The test can be described thus: Inhibition of beta lactamase KPC-2 in Klebsiella pneumoniae assessed as irreversible covalent complex formation by measuring half life using nitrocefin as substrate. The essentials:
as §3

Structures are written as SMILES. Where only a bound is given, the exact number is not on record here.

One may read the IC50 as the point on the concentration scale where inhibition reaches its midpoint. A high value points to weaker potency. What is called MIC is the least concentration at which growth counts as inhibited.

In test [1], `NCCN[C@H]1CC[C@H](CC(=O)N[C@H]2Cc3cccc(C(=O)O)c3OB2O)CC1` gave an IC50 of 0.037 µM. For the same compound, the Ki in test [2] stood at 1.3 µM. Besides, the K in test [3] is 1 10^4/M/s. Further, the MIC in test [4] and in test [5] was at most 0.125 mg/L each time.
With `O=C(NC1CCNCC1)[C@@H]1CC[C@@H]2CN1C(=O)N2OS(=O)(=O)O` [RELEBACTAM], the Ki in test [2] stood at 1.2 µM. For the same compound, in test [6], the K amounted to 0.00087 s⁻¹.
As to `O=C(O)C[C@@H]1CC[C@H](NC(=O)Cc2cccs2)B(O)O1` [VABORBACTAM], inhibition in test [1] was half-maximal at 0.035 µM (IC50). Moreover, the Ki in test [2] is 8.5 µM. Besides, the K is 6.7 10^2/M/s in test [3] and 0.00016 s⁻¹ in test [6]. Moreover, the T1/2 in test [7] came out at 1.2 h. The MIC in test [4] and in test [5] was at most 0.125 mg/L in each case.
